In ChEMBL document CHEMBL3414531, “Design, synthesis and biological evaluation of quinazoline derivatives as anti-trypanosomatid and anti-plasmodial agents” (Eur J Med Chem, 2015):
The source made the active and inactive calls. The calls are words filed in the database; no cut-off is given here.

What was measured:
[1] = Cytotoxicity against African green monkey Vero cells after 24 hrs by MTT assay; assay type: cell-based; details: chlorocebus sabaeus
Method in brief: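 Confluent Vero cells were trypsinized and resuspended in MEM with 10% FBS, seeded in 96-well plates and held 24 h at 37 °C, 5% CO2. Compounds at various concentrations were added (DMSO control) for 24 h. MTT was added for 2 h, then SDS-HCl overnight at 24 °C. A540 was read and viability taken relative to control cells. Triplicate; CC50 derived.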

[2] = Antioxidant activity assessed as inhibition of ABTS free radical scavenging activity after 10 mins by spectrophotometry relative to control; assay type: physicochemical
Method in brief: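 ABTS (7 mM) and potassium persulfate (2.45 mM), final concentrations in water, mixed and kept in the dark at room temperature for 16 h to form ABTS radical cation. Diluted in water to A734 of 1.00. Compounds or Trolox standards added (final 0–20). Absorbance read 10 min after mixing. IC50 is 50% radical scavenging, relative uncertainty under five percent.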

Trypanosoma cruzi [3] = experiment: Antimicrobial activity against bloodstream trypomastigote stage of Trypanosoma cruzi NINOA after 24 hrs by Brener method; assay type: functional
Plasmodium berghei [4] = experiment: Antiplasmodial activity against Plasmodium berghei infected in CD1 mouse assessed as reduction in parasitemia at 50 mg/kg, po administered for 4 days measured on day 4 relative to vehicle-treated control; assay type: functional; set-up: scale not given: the % may be the effect or the level left
Method in brief: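 P. berghei ANKA was passaged ip (0.2 mL saline-diluted blood) through groups of female CD1 mice until infection stabilized. Four-day suppression test: oral 50 mg/kg every 24 h on days 0–4 post-inoculation (n = 5, in duplicate). Vehicle control was 0.2 mL gum arabic orally. Parasitemia was read from tail blood on day 4 and inhibition calculated against the control group. Survival time was also recorded.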

Leishmania mexicana [5] = experiment: Antimicrobial activity against Leishmania mexicana MHOM/BZ/61/M379 after 24 hrs by haemocytometry; assay type: functional; details: MHOM/BZ/61/M379, 24 h
Plasmodium berghei [6] = experiment: Antiplasmodial activity against Plasmodium berghei infected in CD1 mouse assessed as survival time at 50 mg/kg, po administered for 4 days measured on day 4 relative to vehicle-treated control; assay type: functional
Method in brief: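 P. berghei ANKA was passaged by ip injection of 0.2 mL saline-diluted blood from donor mice at about 30% parasitaemia until the infection was stable. In a 4-day suppression test, mice received 50 mg/kg orally every 24 h on days 0–4 post-inoculation (n = 5, in duplicate), with 0.2 mL Arabic gum orally as control. Survival time was recorded against untreated mice, and mice without parasitaemia on day 30 counted as cured.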

Trypanosoma cruzi [7] = experiment: Antimicrobial activity against bloodstream trypomastigote stage of Trypanosoma cruzi INC-5 after 24 hrs by Brener method; assay type: functional; details: INC-5, 24 h
Leishmania mexicana [8] = details: MHOM/BZ/61/M379
Leishmania mexicana [9] = experiment: Inhibition of DHFR in promastigote stage of Leishmania mexicana at 3 to 8 uM after 24 hrs in presence of folinic acid/folic acid/ferulic acid
Method in brief: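 L. mexicana MHOM/BZ/61/M379 promastigotes, 10^6 in log phase, were incubated with folinic acid, folic acid or ferulic acid at 20, 40, 60, 80 or 100. Cells were washed, resuspended in PBS and held 1 h at room temperature, then pelleted and resuspended in culture medium in 24-well plates. Compound was added and plates incubated 24 h. Percentage of living parasites was determined.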

| Compound | CC50 at 24 h [1] | IC50 [2] | LC50 (Trypanosoma cruzi [3]) | Activity (Plasmodium berghei [4]) | LC50 (Leishmania mexicana [5]) | Survival (Plasmodium berghei [6]) | LC50 (Trypanosoma cruzi [7]) | LC50 (Leishmania mexicana [8]) | inhibition (Leishmania mexicana [9]) |
| --- | --- | --- | --- | --- | --- | --- | --- | --- | --- |
| CC1CS(=O)(=O)CCN1/N=C/c1ccc([N+](=O)[O-])o1 (stereo not drawn) [NIFURTIMOX] | 163 µM |  |  |  |  |  |  |  |  |
| Nc1nc(N)c2cc(NCc3ccc4c(c3)OCCO4)ccc2n1 | > 200 µM | 6.29 µM | 66.5 µM | 44.2% | 22.4 µM | 11 days | 72.5 µM |  |  |
| O=C(Cn1ccnc1[N+](=O)[O-])NCc1ccccc1 [BENZNIDAZOLE] |  |  | 780 µM |  |  |  | 690 µM |  |  |
| COc1ccc(CN(Cc2ccc(OC(F)(F)F)cc2)c2ccc3nc(N)nc(N)c3c2)cc1 | > 200 µM | 24.5 µM | 17.8 µM | 95.2% | 8 µM | 21 days | 40.7 µM |  |  |
| MEGLUMINE ANTIMONATE |  |  |  |  |  |  |  | 183 µM |  |
| O=C1O[C@H]([C@@H](O)CO)C(O)=C1O [ASCORBIC ACID] |  | 11.2 µM |  |  |  |  |  |  |  |
| VITAMIN E |  | 14.8 µM |  |  |  |  |  |  |  |
| CCc1nc(N)nc(N)c1-c1ccc(Cl)cc1 [PYRIMETHAMINE] | 122 µM |  |  | 100% |  | >23 days |  |  |  |
| Cc1c(C)c2c(c(C)c1O)CCC(C)(C(=O)O)O2 (stereo not drawn) [TROLOX] |  | 10.9 µM |  |  |  |  |  |  |  |
| CCN(CC)CCCC(C)Nc1ccnc2cc(Cl)ccc12 (stereo not drawn) [CHLOROQUINE] |  |  |  | 100% |  | >23 days |  |  |  |
| Nc1nc(N)c2cc(NCc3ccc(OC(F)(F)F)cc3)ccc2n1 | 182 µM | 4.75 µM | 20.6 µM | 99.9% | 8.08 µM | 17 days | 46.1 µM |  | Active |
| CN(C)CCCOc1ccc(CNc2ccc3nc(N)nc(N)c3c2)cc1 | > 200 µM | 6.38 µM | 288 µM | 53.2% | 65.4 µM | 12 days | 184 µM |  |  |
| CCN(Cc1ccc(OC(F)(F)F)cc1)c1ccc2nc(N)nc(N)c2c1 | > 200 µM | 7.36 µM | 6.28 µM | 100% | 3.06 µM | >23 days | 43.8 µM |  | Active |
| COc1ccc(CNc2ccc3nc(N)nc(N)c3c2)cc1 | 147 µM | 5.72 µM | 32.7 µM | 98.5% | 14.6 µM | 18 days | 155 µM |  |  |
| COc1ccc(CNc2ccc3nc(NC(C)=O)nc(NC(C)=O)c3c2)cc1 | 156 µM | 7.04 µM | 197 µM | 89.3% | 250 µM | 6 days | 509 µM |  |  |
| Nc1ccc2nc(N)nc(N)c2c1 [QUINAZOLINE-2,4,6-TRIAMINE] |  | 6.78 µM |  |  |  |  |  |  |  |
| COc1ccc(CN(Cc2ccc(OC)cc2)c2ccc3nc(N)nc(N)c3c2)cc1 | > 200 µM | 114 µM | 62.6 µM | 0% | 23.1 µM | 7 days | 46.5 µM |  |  |
| Nc1nc(N)c2cc(N(Cc3ccc(OC(F)(F)F)cc3)Cc3ccc(OC(F)(F)F)cc3)ccc2n1 | > 200 µM | 33.9 µM | 35 µM | 21% | 4.93 µM | 14 days | 29.2 µM |  |  |
